Experimental data reported in ChEMBL document CHEMBL3272061, “Experiments of synthesis of dl-camptothecin. 4. Synthesis and antileukemic activity of dl-camptothecin analogues” (J Med Chem, 1976).
Activity calls are given as the source filed them. The calls are words filed in the database; no cut-off is given here.

Key:
L1210 [1] = test: Antileukemic activity against mouse L1210 cells allografted in BDF1 mouse assessed as host survival at 20.8 umol/kg, ip after 30 days; type: functional, organism-based
Method in brief: (§1)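 BDF1 mice, 5 weeks old, were inoculated ip with 5×10^5 L1210 cells in 0.1 ml saline. Test groups were 4 male and 4 female mice; controls were 5 male and 5 female. Insoluble compounds were suspended in vehicle. Dosing was ip, either once on the day after inoculation or daily for 5 days. Read-out was increase in life span over controls. Mice alive beyond 30 days were counted as 30 days and scored as survivors.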

L1210 [2] = test: Antileukemic activity against mouse L1210 cells allografted in BDF1 mouse assessed as increase in life span of host at 52.1 umol/kg, ip relative to control; type: functional
Method in brief: (§2)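 BDF1 mice, 5 weeks old, were inoculated ip with 5×10^5 L1210 cells; test groups had 4 males and 4 females, controls 5 males and 5 females. A single ip dose was given on the day after inoculation, as a suspension in vehicle for the insoluble compounds. Read-out was increase in life span over controls, with survivors past 30 days counted as 30 days.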

L1210 [3] = test: Antileukemic activity against mouse L1210 cells allografted in BDF1 mouse assessed as increase in life span of host at 20.8 umol/kg, ip relative to control; type: functional; method in brief: as §2
Mus musculus = species: Mus musculus; test: Toxicity in mouse L1210 cells allografted BDF1 mouse; type: organism-based
[4] = Solubility of the compound; type: physicochemical
L1210 [5] = test: Antileukemic activity against mouse L1210 cells allografted in BDF1 mouse assessed as increase in life span of host at 12.5 umol/kg, ip qd for 5 days relative to control; type: functional; settings: 120 h; method in brief: as §1
L1210 [6] = test: Antileukemic activity against mouse L1210 cells allografted in BDF1 mouse assessed as increase in life span of host at 5 umol/kg, ip qd for 5 days relative to control; type: functional; settings: 120 h
Method in brief: (§3)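 BDF1 mice, 5 weeks old, were inoculated ip with 5×10^5 L1210 cells; test groups had 4 males and 4 females, controls 5 males and 5 females. Dosing was ip, five times over the 5 days after inoculation, as a suspension in vehicle for the insoluble compounds. Read-out was increase in life span over controls.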

L1210 [7] = test: Antileukemic activity against mouse L1210 cells allografted in BDF1 mouse assessed as increase in life span of host at 25 umol/kg, sc qd for 5 days relative to control; type: functional; settings: 120 h
L1210 [8] = test: Antileukemic activity against mouse L1210 cells allografted in BDF1 mouse assessed as increase in life span of host at 25 umol/kg, ip qd for 5 days relative to control; type: functional; settings: 120 h; method in brief: as §3
L1210 [9] = test: Antileukemic activity against mouse L1210 cells allografted in BDF1 mouse assessed as increase in life span of host at 1 umol/kg, ip qd for 5 days relative to control; type: functional; settings: 120 h; method in brief: as §1
L1210 [10] = test: Antileukemic activity against mouse L1210 cells allografted in BDF1 mouse assessed as increase in life span of host at 25 umol/kg, po qd for 4 days relative to control; type: functional; settings: 96 h
L1210 [11] = test: Antileukemic activity against mouse L1210 cells allografted in BDF1 mouse assessed as increase in life span of host at 12.5 umol/kg, po qd for 5 days relative to control; type: functional; settings: 120 h
L1210 [12] = test: Antileukemic activity against mouse L1210 cells allografted in BDF1 mouse assessed as increase in life span of host at 5 umol/kg, sc qd for 5 days relative to control; type: functional; settings: 120 h
L1210 [13] = test: Antileukemic activity against mouse L1210 cells allografted in BDF1 mouse assessed as increase in life span of host at 1 umol/kg, sc qd for 5 days relative to control; type: functional; settings: 120 h
L1210 [14] = test: Antileukemic activity against mouse L1210 cells allografted in BDF1 mouse assessed as increase in life span of host at 5 umol/kg, po qd for 5 days relative to control; type: functional; settings: 120 h
L1210 [15] = test: Antileukemic activity against mouse L1210 cells allografted in BDF1 mouse assessed as increase in life span of host at 1.11 umol/kg, ip qd for 5 days relative to control; type: functional; settings: 120 h; method in brief: as §1
L1210 [16] = test: Antileukemic activity against mouse L1210 cells allografted in BDF1 mouse assessed as increase in life span of host at 27.8 umol/kg, po qd for 4 days relative to control; type: functional; settings: 96 h
L1210 [17] = test: Antileukemic activity against mouse L1210 cells allografted in BDF1 mouse assessed as increase in life span of host at 139 umol/kg, ip relative to control; type: functional; method in brief: as §1
L1210 [18] = test: Antileukemic activity against mouse L1210 cells allografted in BDF1 mouse assessed as increase in life span of host at 13.8 umol/kg, po qd for 4 days relative to control; type: functional; settings: 96 h
L1210 [19] = test: Antileukemic activity against mouse L1210 cells allografted in BDF1 mouse assessed as increase in life span of host at 69.4 umol/kg, ip relative to control; type: functional; method in brief: as §2
L1210 [20] = test: Antileukemic activity against mouse L1210 cells allografted in BDF1 mouse assessed as increase in life span of host at 278 umol/kg, ip relative to control; type: functional; method in brief: as §2
L1210 [21] = test: Antileukemic activity against mouse L1210 cells allografted in BDF1 mouse assessed as increase in life span of host at 27.8 umol/kg, ip relative to control; type: functional; method in brief: as §2
L1210 [22] = test: Antileukemic activity against mouse L1210 cells allografted in BDF1 mouse assessed as increase in life span of host at 27.8 umol/kg, sc qd for 5 days relative to control; type: functional; settings: 120 h
L1210 [23] = test: Antileukemic activity against mouse L1210 cells allografted in BDF1 mouse assessed as increase in life span of host at 5.56 umol/kg, ip relative to control; type: functional; method in brief: as §2
L1210 [24] = test: Antileukemic activity against mouse L1210 cells allografted in BDF1 mouse assessed as increase in life span of host at 1.11 umol/kg, sc qd for 5 days relative to control; type: functional; settings: 120 h
L1210 [25] = test: Antileukemic activity against mouse L1210 cells allografted in BDF1 mouse assessed as increase in life span of host at 5.21 umol/kg, ip relative to control; type: functional; method in brief: as §2
L1210 [26] = test: Antileukemic activity against mouse L1210 cells allografted in BDF1 mouse assessed as increase in life span of host at 5.56 umol/kg, po qd for 4 days relative to control; type: functional; settings: 96 h
L1210 [27] = test: Antileukemic activity against mouse L1210 cells allografted in BDF1 mouse assessed as increase in life span of host at 27.8 umol/kg, ip qd for 5 days relative to control; type: functional; settings: 120 h; method in brief: as §3
L1210 [28] = test: Antileukemic activity against mouse L1210 cells allografted in BDF1 mouse assessed as increase in life span of host at 13.8 umol/kg, ip qd for 5 days relative to control; type: functional; settings: 120 h; method in brief: as §1
L1210 [29] = test: Antileukemic activity against mouse L1210 cells allografted in BDF1 mouse assessed as increase in life span of host at 5.56 umol/kg, ip qd for 5 days relative to control; type: functional; settings: 120 h; method in brief: as §3
L1210 [30] = test: Antileukemic activity against mouse L1210 cells allografted in BDF1 mouse assessed as increase in life span of host at 5.56 umol/kg, sc qd for 5 days relative to control; type: functional; settings: 120 h
L1210 [31] = test: Antileukemic activity against mouse L1210 cells allografted in BDF1 mouse assessed as increase in life span of host at 13.8 umol/kg, sc qd for 5 days relative to control; type: functional; settings: 120 h
L1210 [32] = test: Antileukemic activity against mouse L1210 cells allografted in BDF1 mouse assessed as host survival at 57.1 umol/kg, ip after 30 days; type: functional, organism-based; method in brief: as §1
L1210 [33] = test: Antileukemic activity against mouse L1210 cells allografted in BDF1 mouse assessed as host survival at 22.8 umol/kg, ip after 30 days; type: functional, organism-based; method in brief: as §1
L1210 [34] = test: Antileukemic activity against mouse L1210 cells allografted in BDF1 mouse assessed as increase in life span of host at 4.17 umol/kg, ip relative to control; type: functional; method in brief: as §2
L1210 [35] = test: Antileukemic activity against mouse L1210 cells allografted in BDF1 mouse assessed as increase in life span of host at 22.8 umol/kg, ip relative to control; type: functional; method in brief: as §2
L1210 [36] = test: Antileukemic activity against mouse L1210 cells allografted in BDF1 mouse assessed as increase in life span of host at 57.1 umol/kg, ip relative to control; type: functional; method in brief: as §2
L1210 [37] = test: Antileukemic activity against mouse L1210 cells allografted in BDF1 mouse assessed as host survival at 4.17 umol/kg, ip after 30 days; type: functional, organism-based; method in brief: as §1

Structure (SMILES): CCOCc1c(C(O)(CC(=O)OCC)C(=O)OCC)cc2n(c1=O)Cc1cc3ccccc3nc1-2 (stereo unspecified)
- Activity (L1210 [1]): inactive
- ILS at 52.1 µmol/kg (L1210 [2]): > 170%
- ILS at 20.8 µmol/kg (L1210 [3]): 55%
- Activity (Mus musculus): Toxic
- solubility [4]: Insoluble

Structure (SMILES): C=CCC1(O)C(=O)OCc2c1cc1n(c2=O)Cc2cc3ccccc3nc2-1 (stereo unspecified)
- ILS at 12.5 µmol/kg (L1210 [5]): 58%
- ILS at 5 µmol/kg (L1210 [6]): 13%
- ILS at 25 µmol/kg (L1210 [7]): 72%
- ILS at 25 µmol/kg (L1210 [8]): > 118%
- ILS at 1 µmol/kg (L1210 [9]): -2%
- ILS at 25 µmol/kg (L1210 [10]): 21%
- ILS at 12.5 µmol/kg (L1210 [11]): 40%
- ILS at 5 µmol/kg (L1210 [12]): 9%
- ILS at 1 µmol/kg (L1210 [13]): -2%
- ILS at 5 µmol/kg (L1210 [14]): 12%

Structure (SMILES): C=CCC1(O)C(=O)OCc2c1cc1n(c2=O)Cc2cc3ccccc3nc2-1 (racemic)
- ILS at 1.11 µmol/kg (L1210 [15]): 14%
- ILS at 27.8 µmol/kg (L1210 [16]): -1%
- ILS at 139 µmol/kg (L1210 [17]): > 60%
- ILS at 13.8 µmol/kg (L1210 [18]): -1%
- ILS at 69.4 µmol/kg (L1210 [19]): > 155%
- ILS at 278 µmol/kg (L1210 [20]): -43%
- ILS at 27.8 µmol/kg (L1210 [21]): 84%
- ILS at 27.8 µmol/kg (L1210 [22]): 51%
- ILS at 5.56 µmol/kg (L1210 [23]): 16%
- ILS at 1.11 µmol/kg (L1210 [24]): -1%
- ILS at 5.21 µmol/kg (L1210 [25]): -5%
- ILS at 5.56 µmol/kg (L1210 [26]): 3%
- ILS at 27.8 µmol/kg (L1210 [27]): -13%
- ILS at 13.8 µmol/kg (L1210 [28]): > 105%
- ILS at 5.56 µmol/kg (L1210 [29]): 42%
- Activity (Mus musculus): Toxic
- solubility [4]: Insoluble
- ILS at 5.56 µmol/kg (L1210 [30]): 4%
- ILS at 13.8 µmol/kg (L1210 [31]): 26%

Structure (SMILES): O=C(CC1(O)C(=O)OCc2c1cc1n(c2=O)Cc2cc3ccccc3nc2-1)c1ccccc1 (racemic)
- Activity (L1210 [32]): inactive
- Activity (L1210 [33]): inactive
- ILS at 4.17 µmol/kg (L1210 [34]): 26%
- ILS at 22.8 µmol/kg (L1210 [35]): 10%
- ILS at 57.1 µmol/kg (L1210 [36]): 21%
- Activity (L1210 [37]): inactive
- solubility [4]: Insoluble
